One block for each compound: values may come before it.
Key:
α-syn [1] = target: T1, α-syn (Homo sapiens, UniProt P37840); test: Native MS of α-syn/Cu2+/CLR01 solution, 1:1:3 molar ratio; type: binding
Method in brief: (§1)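 Protein at 10–30 μM in 20 mM ammonium acetate, with ligand added to 10–50 μM. Electrosprayed at 1–2 kV on a 15T FT-ICR (capillary exit 100 V, deflector 200 V, funnel 90 V, skimmer 50 V). Spectra deconvolved. Percent binding calculated from intensities of unbound and ligand-bound peaks.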

[2] = target: α-syn/Cu^2+/CLR01 complex (Homo sapiens, UniProt P37840); test: ECD top-down FT-ICR MS of the α-syn/Cu2+/CLR01 complex; type: binding
Method in brief: (§2)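 ESI on a 15T FT-ICR instrument: spray 1–2 kV, capillary exit 100 V, deflector plate 200 V, funnel 90 V, skimmer 50 V. Complex ions isolated with a 5–20 m/z notch, then fragmented by ECD (bias 1 V, pulse 10–50 ms). Product spectra deconvoluted with S/N limit 2. c- and z-ions assigned at 5 ppm error, with ligand and metals as unlocalized modifications.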

α-syn/ Cu^2+ complex = α-syn/ Cu^2+ complex (Homo sapiens, UniProt P37840); test: IM-MS of the α-syn/Cu2+ complex with and without CLR01; conditions: 9+ charge state
Method in brief: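 Copper-bound α-syn in 20 mM ammonium acetate, analysed with test compound at 1:3 molar ratio and without it. Mobility measured by quadrupole-IM-TOF: spray 1–2 kV, sampling cone 10–20 V, source offset 20 V. Data for each charge state extracted over the [M+nH]ⁿ⁺ peak.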

α-syn [3] = target: T1, α-syn; test: Native MS of α-syn/Mn2+/CLR01 solution, 1:5:3 molar ratio; type: binding
Method in brief: as §1

[4] = target: α-syn/Mn^2+/CLR01 complex (Homo sapiens, UniProt P37840); test: ECD top-down FT-ICR MS of the α-syn/Mn2+/CLR01 complex; type: binding
Method in brief: as §2

α-syn [5] = target: T1, α-syn; test: IM-MS of α-syn with Mn2+ and CLR01
Method in brief: (§3)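 IM-MS on a quadrupole-IM-time-of-flight instrument: spray 1–2 kV, sampling cone 10–20 V, source offset 20 V. Spectra taken over the full m/z range, with each charge state extracted over its [M+nH]ⁿ⁺ peak. Ligand at 5x molar concentration for wild-type protein; metal-bound protein with ligand at a 1:3 molar ratio.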

WT α-syn [6] = target: T2, WT α-syn (Homo sapiens, UniProt P37840); test: Native MS of WT α-syn with CLR01; type: binding
Method in brief: as §1

A30P α-syn [7] = target: T3, A30P α-syn (Homo sapiens, UniProt P37840, A30P); test: Native MS of A30P α-syn with CLR01; type: binding; conditions: native solution conditions
Method in brief: as §1

[8] = target: wild type α-syn, acetylated α-syn, and phosphorylated α-syn (Homo sapiens, UniProt P37840); test: Native MS of equimolar proteoform mixture with equimolar CLR01; type: binding; conditions: equimolar ratio of CLR01
Method in brief: as §1

wildtype α-syn = wildtype α-syn (Homo sapiens, UniProt P37840); test: ECD top-down FT-ICR MS, binding site location on WT α-syn; conditions: 13+ charge state, α-syn bound with 2 CLR01 molecules
Method in brief: (§4)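 Protein (10–30 μM) in 20 mM ammonium acetate with test compound at 10–50 μM. Native ESI on a 15T FT-ICR: spray 1–2 kV, capillary exit 100 V, deflector 200 V, funnel 90 V, skimmer 50 V. Complexes isolated with 5–20 m/z notch, then ECD (bias 1 V, pulse 10–50 ms). Fragments deconvoluted at S/N 2. c/z ions assigned at 5 ppm error, with ligand as unlocalized modification.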

A30P α-syn [9] = target: T3, A30P α-syn; test: ECD top-down FT-ICR MS, binding site location on A30P α-syn; conditions: A30P α-syn with 2 CLR01 molecules bound
Method in brief: as §4

WT α-syn [10] = target: T2, WT α-syn; test: IM-MS of WT α-syn with CLR01
Method in brief: as §3

A30P α-syn [11] = target: T3, A30P α-syn; test: IM-MS of A30P α-syn/CLR01 complexes; conditions: 8+ and 9+ charge states
Method in brief: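 WT and A30P α-syn (10–30 μM) in 20 mM ammonium acetate, with test compound at 5x molar excess. Read on a quadrupole-IM-TOF instrument: spray 1–2 kV, sampling cone 10–20 V, source offset 20 V. IM spectra taken over the full m/z range. Per-charge-state data extracted over the [M+nH]ⁿ⁺ peak.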

phosphorylated α-syn = phosphorylated α-syn (Homo sapiens, UniProt P37840); test: IM-MS of phosphorylated α-syn with CLR01; conditions: 9+ charge state
Method in brief: (§5)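 Acetylated (made as previously described) or phosphorylated α-syn in 20 mM ammonium acetate, mixed 1:1 molar with test compound. Ion mobility–MS run on a quadrupole-IM-TOF: spray 1–2 kV, sampling cone 10–20 V, source offset 20 V. Mobiligrams extracted per charge state over the [M+nH]ⁿ⁺ peak.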

acetylated α-syn = acetylated α-syn (Homo sapiens, UniProt P37840); test: IM-MS of acetylated α-syn with CLR01; conditions: 9+ charge state
Method in brief: as §5

tau protein = conditions: IM-MS; cited from earlier work
α-syn [12] = target: T1, α-syn; conditions: IM-MS; cited from earlier work

α-syn bound by Cu2+ (α-syn [1]; 0 CLR01 molecules bound): 65% | number of copper binding events (α-syn [1]; 1:1:3 α-syn:Cu2+:CLR01): 1 | Cu2+ binding location [2]: N-terminus
Compound: [Cu+2] [Cu^2+]
ion mobiligram of Cu2+ bound α-syn versus WT form (α-syn/ Cu^2+ complex; no CLR01): early arriving ensembles significantly more abundant

number of Mn2+ binding events observed (α-syn [3]; 1:5:3 α-syn:Mn2+:CLR01): up to 5 | α-syn bound by Mn2+ (α-syn [3]; CLR01 not bound to the protein): 86% | Mn2+ binding location [4]: acidic C-terminal region | structural effect of Mn2+ binding (α-syn [5]; Mn2+ alone): only slightly compacts
Compound: [Mn+2] [Mn^2+]

CLR01 in solution bound to the protein (WT α-syn [6]; CLR01 at 5x molar concentration): 63% | number of CLR01 binding events observed (WT α-syn [6]; CLR01 at 5x molar concentration, deconvolved mass spectrum): up to 5 | Kd values for the fourth and fifth binding sites (WT α-syn [6]; WT α-syn titrated with CLR01, thought to bind nonspecifically): did not converge well | number of CLR01 binding events observed (A30P α-syn [7]): up to 5 | total CLR01 bound to the protein (A30P α-syn [7]): 74% | number of CLR01 molecules that bind each proteoform [8]: up to 2 | number of CLR01 binding events observed (α-syn [3]; 1:5:3 α-syn:Mn2+:CLR01): ≤ 4 | α-syn bound by Mn2+ (α-syn [3]; 1 CLR01 molecule bound): 89% | α-syn bound by Mn2+ (α-syn [3]; 2 CLR01 molecules bound): 92% | number of CLR01 molecules bound simultaneously with Cu2+ (α-syn [1]; 1:1:3 α-syn:Cu2+:CLR01): Up to 3 | α-syn bound by Cu2+ (α-syn [1]; 3 CLR01 molecules bound): 57% | change of ion mobiligram on CLR01 binding (WT α-syn [10]; higher charge states such as 12+): do not show significant shifts | structural effect when CLR01 and Mn2+ both bind (α-syn [5]; CLR01 and Mn2+ bound): the structure of α-syn is compacted
Compound: CLR01
binding location of the second CLR01 molecule (wildtype α-syn): K12 with a secondary binding location at K21 | CLR01 binding location (A30P α-syn [9]): K10 and K12 with a possible additional site of binding at K21 | change of ion mobiligram on CLR01 binding (WT α-syn [10]; 9+ charge state, 1 CLR01 molecule bound): increase in abundance of the early arriving ensemble | change of ion mobiligram on CLR01 binding (A30P α-syn [11]): early arriving ensembles increase in abundance | change of ion mobiligram on CLR01 binding (phosphorylated α-syn): further increase in abundance of the early arriving ensembles | change of ion mobiligram on CLR01 binding (acetylated α-syn): increase in the abundance of early arriving ensembles | change of ion mobiligram on CLR01 binding (α-syn/ Cu^2+ complex; α-syn/Cu2+ complex): further increases the abundance of the early arriving conformers | structural effect of binding on tau protein (tau protein): compacts the structure of tau protein

Compound: epigallocatechin-3-gallate [EGCG]
structural effect of binding on α-syn (α-syn [12]): promotes compaction of α-syn structure

From publication PMC10959575 (Journal of the American Society for Mass Spectrometry, 2023)
